Published values pooled from the literature.
Protocols differ between the studies behind these lines.
Cell line: NCI-H460
Observed: cell growth or viability

| Compound | technique | time | IC50 |
| --- | --- | --- | --- |
| C=C(Cl)C(=O)Nc1cc(Nc2nc(Nc3cnn(C)c3)c3sccc3n2)c(OC)cc1N(C)CCN(C)C | MTT |  | 3.22 µM |
| COc1ccc(C/C=C/c2cc(OC)cc(OC)c2)cc1 | MTT | 24 h | 77.3 µg/mL |
| Cc1ccc(-c2ccc(CCCN(O)C(=O)CP(=O)(O)O)cc2)cc1 | MTT | 96 h | 229 µM |
| C#Cc1cccc(Nc2ncnc3cc(OCCOC)c(OCCOC)cc23)c1 | MTT |  | 0.04 µM |
| Cc1cccc(-n2ncc(Br)c(Br)c2=O)c1 | resazurin | 96 h | 1.43 µM |
| O=C(O)/C=C/c1ccc(O)c(O)c1 | MTT |  | 3.9 µM |
| COc1ccc(C/C=C/c2ccc(O)c(OC)c2)cc1 | MTT | 24 h | 12.3 µg/mL |
| COc1cc(CNC(=O)CCCC/C=C/C(C)C)ccc1O | SRB |  | 30.7 µM |
| O=C/C(=C/Cc1ccc(O)cc1)c1ccc(O)cc1 | MTT | 24 h | 26.9 µg/mL |
| CC(=O)O[C@H]1CC[C@]2(C)[C@H]3CC=C4[C@@H]5CC(C)(C)CC[C@]5(C)CC[C@@]4(C)[C@]3(C)CC[C@H]2C1(C)C |  | 48 h | 10.6 µM |
| COc1cc(CNC(=O)CCCC/C=C/C(C)C)ccc1OCc1cn(-c2ccc(C#N)cc2)nn1 | SRB |  | 5.55 µM |
| CC(=O)c1ccc(N=Nc2c(C(=O)O)cc(O)c(O)c2O)cc1 | MTT |  | 13.6 µM |
| C=CC(=O)Nc1cc(Nc2nc(Nc3cnn(C)c3)c3sccc3n2)c(OC)cc1N(C)CCN(C)C | MTT |  | > 50 µM |
| COc1cc(C/C=C/c2ccc(O)cc2)ccc1O | MTT | 24 h | 19.9 µg/mL |
| O=c1[nH]cc(F)c(=O)[nH]1 | MTT | 72 h | 3 µM |
| Cc1ccc(-c2ccc(O)cc2)c(C(=C2C=CC(=O)C=C2)c2ccc(O)cc2)c1C#Cc1ccc(O)cc1 | MTT | 48 h | 15.5 µM |
| COc1cc(/C=C/Cc2ccc(O)c(OC)c2)cc(OC)c1 | MTT | 24 h | 16.1 µg/mL |
| COc1cc(N(C)CCN(C)C)c(NC(=O)C=C(C)C)cc1Nc1nc(N2CCc3sccc3C2)c2sccc2n1 | MTT |  | 0.533 µM |
| Oc1ccc(C/C=C(/COCc2ccccc2)c2ccc(OCc3ccccc3)cc2)cc1 | MTT | 24 h | 27.9 µg/mL |
| CCC(=O)Nc1cc(Nc2nc(N3CCc4sccc4C3)c3cccnc3n2)c(OC)cc1N1CCN(CC)CC1 | MTT |  | 1.16 µM |
| O=C1NCCc2[nH]c(-c3ccncc3)cc21 |  |  | 10 µM |
| C=CC(=O)Nc1cc(Nc2nc(N3CCc4sccc4C3)c3cccnc3n2)c(OC)cc1N1CCN(CCO)CC1 | MTT |  | 8.03 µM |
| COc1cc(Nc2nccc(-c3cnn4nc(OC)ccc34)n2)cc(C(F)(F)F)c1 | ATP luminescence |  | 0.33 µM |
| COc1cc(N(C)CCN(C)C)c(NC(=O)/C=C/C(C)C)cc1Nc1nc(Nc2cnn(C)c2)c2sccc2n1 | MTT |  | 2.25 µM |
| CC[C@@]1(O)C(=O)OCc2c1cc1n(c2=O)Cc2cc3ccccc3nc2-1 |  | 72 h | < 0.01 µM |
| CCC(=O)Nc1cc(Nc2nc(N3CCOCC3)c3sccc3n2)c(OC)cc1N(C)CCN(C)C | MTT |  | > 50 µM |
| C(/Cc1ccc(OCc2ccccc2)cc1)=C(\COCc1ccccc1)c1ccc(OCc2ccccc2)cc1 | MTT | 24 h | 48.3 µg/mL |
| O=C(O)c1cc(O)c(O)c(O)c1 | MTT |  | 14.9 µM |
| C=CC(=O)Nc1cc(Nc2nc(N3CCc4sccc4C3)c3sccc3n2)c(OC)cc1N1CCN(C)CC1 | MTT |  | 0.913 µM |
